Assay outcomes as filed in PubChem BioAssay.
An excerpt weighted towards active compounds, which were near 3% of everything screened.
Yeast lifespan up: extends the lifespan of yeast | S. cerevisiae growth with nicotinamide, OD615; deaD strain in restrictive glucose medium | inhibition of the nicotinamide effect, % at 10 µM | hit rate 0.68% among 130,000;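 active means inhibition above a set limit, placed 3 SD over the median of all compounds, cut at about 26% in these data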;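 further: 0% = nicotinamide-treated wells and 100% = cells grown without nicotinamide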
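System: DeaD-strain S. cerevisiae / Buffer or medium: CSMM-D, restrictive glucose (dextrose) synthetic minimal medium / Probe or stimulus: nicotinamide, 1.5 mM, co-present with compound / Compound: one concentration, 10 µM, DMSO 0.25% / Incubation: 48 h compound exposure at 30 °C, humidified / Technique: optical density (absorbance) at 615 nm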
Insulin prom inh: TRM-6 insulin promoter activity inhibition | TRM-6 cells, insulin promoter-eGFP reporter, imaging; reporter expression induced with tamoxifen | inhibition, % at 2 µM | hit rate 0.9% among 130,000;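 active means inhibition above the mean plus 3 SD, with well images judged a real hit on visual review, cut at about 60% in these data, passing the limit was not always enough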
RAM inhibit: blocks the yeast RAM network. S. cerevisiae dse1pr::URA3 reporter, 5-FOA growth OD615, 2 d; analog-sensitive cbk1-as2 kinase mutant strain. inhibition, % at 50 µM. hit rate 1.8% among 190,000. AID 868;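 active means inhibition above a set limit, 3 SD over mean compound inhibition, cut at about 8.4% in these data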;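 further: 0% = DMSO-only wells with no growth and 100% = 10 µM 1-NA-PP1 full growth; inhibition rescues growth on 5-FOA so higher OD means more RAM inhibition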
Yeast growth inh: chemicals that inhibit yeast BB579 growth in restrictive medium (lifespan-shortening candidates); S. cerevisiae BB579 growth, OD615, 48 h; inhibition, % at 10 µM; hit rate 0.51% among 140,000; AID 804;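 active means inhibition above a set limit, 3 SD over the mean compound inhibition, cut at about 44% in these data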
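Assay system – yeast BB579 (DeaD) · Dosing – single compound dose of 10 µM, 0.25% DMSO final · Detection – OD615 turbidity measurement · Buffer or medium – CSMM-D restrictive synthetic medium containing dextrose (glucose) · Benchmarks – positive control amphotericin B 10 µg/mL · Incubation – 48 h exposure, 30 °C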
Ins promoter up: MIN6 insulin promoter up-regulation | z-score at 5 µM | MIN6 insulin promoter-GFP reporter, high-content imaging; stronger effect = higher value | hit rate 0.3% among 190,000 | AID 1625;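 active means z-score above 3 at 5 µM with at least 500 cells counted in the well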
RAM efflux-def: RAM network inhibitors in efflux-deficient yeast | S. cerevisiae efflux-deficient reporter strain, 5-FOA growth OD615, 2 days | AID 1305 | max inhibition, % | 1,200 tested, under 10 active | shares compounds with RAM inhibit; call rule not given here;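 further: plate controls were vehicle for no effect and reference inhibitor for full effect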
* hit, by the source's call; ? = inconclusive; · = no result shown.

SMILES	Yeast lifespan up	Insulin prom inh	RAM inhibit	Yeast growth inh	Ins promoter up	RAM efflux-def
CN(Cc1ccccc1)C(=O)c1[nH]cnc1C(=O)N[C@@H](Cc1ccccc1)C(=O)OCc1ccccc1	·	·	11.9*	·	0.4	3.4
CCOC(=O)C1CCCN(C2CC(=O)N(c3ccc(NC(C)=O)cc3)C2=O)C1 (stereo not given)	·	12.5	1.9	·	-0.3	·
CSc1ccc(Cl)c(C(=O)NCCOc2cc(C)ccc2C(C)C)c1	-5.6	20.8	12.8*	-10.0	-0.18	2.4
N#CC(C#N)=Cc1ccccc1OCc1ccccc1	·	·	·	·	0.86	·
Cc1ccc(C)c(NC(=O)Cc2coc3cc4c(cc23)CCC4)c1	1.4	-25.8	3.6	-32.2	-0.58	·
COCCNC(=O)Cc1ccc(F)cc1	-2.1	35.7	3.6	-35.0	3.03*	·
N#CC1CC(c2ccccc2)=NN1c1ccccc1[N+](=O)[O-] (stereo not given)	·	·	3.9	·	-0.8	·
O=C(NCc1ccccc1)c1cccc(COc2ccc3c(c2)CCC3)c1	1.6	·	11.8*	-30.7	-0.41	7.3
O=C(Nc1ccc(-c2nc3ccccc3s2)cc1)c1cc(-n2cnnc2)ccc1Cl	-5.1	·	15.5*	-23.8	-0.43	4.9
COC(C[C@@H]1O[C@@H]1C(=O)COCc1ccccc1)OC	·	·	·	·	0.29	·
CC(C)(C)OC(=O)NCCCCCNC(=O)c1[nH]cnc1C(=O)N[C@@H](Cc1ccccc1)C(=O)OCc1ccccc1	·	·	12.8*	·	0.12	7.0
O=C(OCn1ncc(Br)c(Br)c1=O)c1c(F)cccc1F	21.8	-257.1	-1.3	36.4	?	·
CC(=O)c1ccc(N(C(=O)CS(=O)CC(=O)Nc2ccc(F)cc2)C(C(=O)NC2CCCCC2)c2cccs2)cc1 (stereo not given)	16.9	-50.0	17.9*	-35.2	-0.3	2.4
N#Cc1nc(Cc2cccc3ccccc23)oc1N1CCCCC1	0.6	·	12.1*	-26.2	1.35	3.0
COc1ccc(-n2cc(-c3ccc(OC)c(OC)c3)[nH]c2=S)cc1	·	0.0	0.9	·	0.35	·
O=C(C[n+]1cnn(CC(=O)c2ccc(Cl)cc2Cl)c1)c1ccc([N+](=O)[O-])cc1	-1.6	·	0.6	-5.0	0.5	·
Cc1ccc(-n2c(O)c(/C=N/c3ncn[nH]3)c3ccccc3c2=O)cc1	·	·	11.8*	·	-0.65	2.3
N#Cc1cn(Cc2ccncc2)c(=O)[nH]c1=O	·	·	0.1	·	0.05	·
COc1ccc(C(Cl)=C(c2ccc(OC)cc2)c2ccc(OC)cc2)cc1	9.6	27.3	13.2*	-37.5	·	5.7
O=C(/C(=N\O)n1cncn1)c1ccc(Cl)cc1Cl	·	·	0.9	·	-0.31	·
CCC(C)COC(=O)C(C#N)c1nc2ccccc2nc1N1CCCCC1 (stereo not given)	0.7	63.6	17.9*	-38.8	-0.97	4.5
CCOC(=O)N1CCN(C(=O)C(=O)NN)CC1	·	·	0.2	·	-0.08	·
c1ccc(CSc2nnc(Cc3ccccc3)o2)cc1	·	·	0.5	·	0.11	·
COc1ccc(C2NC(=O)NC(C)=C2C(=O)Nc2cc(C)ccc2C)cc1OC (stereo not given)	-13.9	12.3	11.8*	0.5	0.14	4.3
Fc1ccc(CSc2nnc(Cc3sc(-c4ccccc4)nc3-c3ccccc3)o2)cc1	12.6	38.7	21.6*	-71.0	-0.88	2.1
SMILES	Yeast lifespan up	Insulin prom inh	RAM inhibit	Yeast growth inh	Ins promoter up	RAM efflux-def
CCCCOc1ccccc1NC(=O)c1ccco1	-18.5	-95.5	-0.2	-27.9	-0.57	·
CCOc1ccccc1NC(=O)c1ccccc1-c1nc(-c2ccccc2)no1	-5.9	-38.5	12.1*	-55.6	-1.32	5.7
Cc1[nH]n(-c2ccccc2)c(=O)c1N=Nc1ccc2c(c1)OCO2	·	-23.1	2.9	·	-0.13	·
CCO[C@@H]1OC(C(=O)O)=C[C@H](c2ccc3c(c2)OCO3)[C@H]1CCCO	·	·	0.0	·	0.3	·
CCOc1ccc(C(=O)CC(=O)C(=O)NCCc2ccc(OC)c(OC)c2)cc1	13.6	41.4	1.4	16.3	0.08	·
Cc1cccc(OCc2nnc(SCC(=O)c3ccccc3)o2)c1	-7.9	-54.5	12.1*	-40.7	0.68	1.8
Cc1c(NC(=O)c2nn3c(C(F)(F)F)cc(-c4ccccc4)nc3c2Br)c(=O)n(-c2ccccc2)n1C	-2.7	11.5	8.6*	-5.8	0.68	·
N#CC(c1ccc(F)cc1)c1ccc(C(=O)c2ccccc2)cc1 (stereo not given)	-6.8	-9.4	16.5*	-15.2	0.17	3.6
O=C(COC(=O)c1ccc(Cl)c(S(=O)(=O)N2CCc3ccccc3C2)c1)Nc1ncc(Cl)cc1Cl	3.8	21.4	10.4*	-42.4	0.1	·
COc1ccccc1/C=C/C=N/n1c(-c2ccc(Cl)cc2)n[nH]c1=S	·	·	·	·	0.05	·
CCC(C)N1C(=O)/C(=C/c2c(NCCCOC(C)C)nc3c(C)cccn3c2=O)SC1=S (stereo not given)	-7.2	-163.9	18.4*	-48.5	·	2.9
Cc1nc(-c2ccc(NS(C)(=O)=O)cc2)cs1	-10.0	73.3*	1.6	1.7	·	·
C=CCN=C(NC#N)SC	·	·	·	·	-0.08	·
CC(=O)c1cccc(NC(=O)COC(=O)C2=COCCO2)c1	·	·	0.1	·	-0.39	·
O=C(CC(c1ccccc1)(c1ccccc1)c1ccccc1)N[C@@H](Cc1ccccc1)C(=O)O	·	·	12.7*	·	-0.27	1.9
Cc1nnc(SC/C=C/c2ccccc2)n(N)c1=O	·	-88.9	2.7	·	0.4	·
CCCCOc1ccccc1NC(=O)c1scc2c1OCCO2	·	-75.0	12.6*	·	-2.71	4.8
O=C(CSc1nc2cc(Cl)ccc2s1)N1CCCc2ccccc21	-14.6	9.7	11.5*	-41.9	0.18	2.1
CCN1C(=O)/C(=C\c2cn(-c3ccccc3)nc2-c2cccnc2)SC1=S	·	-46.0	2.9	·	1.08	·
CCCc1cc(NCc2ccccn2)n2c(nc3ccccc32)c1C#N	·	0.0	11.0*	·	-0.42	·
COC(=O)c1c(N2C(=O)CC(Sc3ccccc3C(=O)O)C2=O)sc2c1CCCC2 (stereo not given)	·	33.3	4.8	·	0.57	·
